For 9 compounds, pED50 and IA results are on record in ChEMBL document CHEMBL1122253, “Optically active catecholimidazolines: a study of steric interactions at alpha-adrenoreceptors” (1983).

The species entered for test [1] is Rattus norvegicus. Description: Negative Log of ED50 used to stimulate alpha adrenergic activity in rat aorta.
The species entered for test [2] is Rattus norvegicus. In words: Relative value for maximum contraction (10e-5 = 1.0, phenylephrine) of rat aorta. The class given is functional. Put shortly:
(§1)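 Thoracic aorta: the 2-cm segment distal to the first intercostal artery, cut into strips at 75–80° to the lumen. Strips kept in PSS gassed with 95% O2/5% CO2 […], under 2-g tension with isometric force recording. After 1 h equilibration, one half-maximal phenylephrine challenge, then 1 h re-equilibration. Cumulative concentration-effect curves used about threefold steps, with washout and at least 1 h between curves.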

Test [3] is filed under the species Rattus norvegicus. In words: Negative Log of ED50 used to inhibit alpha adrenergic activity in rat aorta. Format: functional. Put shortly:
as §1

Each structure is given as a SMILES string.

`CN1CC[N+](C)=C1Cc1ccc(O)c(O)c1.Cl.F[B-](F)(F)F` showed a pED50 in the test filed under Rattus norvegicus [1] of 5.54. The IA in the test listed under Rattus norvegicus [2] turned out to be 0.81.

Compound `Cl.Oc1ccc(CC2=NCCN2)cc1O` yielded a pED50 in the test listed under Rattus norvegicus [1] of 8.59. Further, the IA in the test filed under Rattus norvegicus [2] amounted to 1.

In the test filed under Rattus norvegicus [1], `C[C@@H]1CN=C(Cc2ccc(O)c(O)c2)N1.Cl` yielded a pED50 of 6.29. Moreover, in the test filed under Rattus norvegicus [2], the IA is recorded as 0.74.

Take `Cl.Oc1ccc(CC2=NC[C@H](Cc3ccccc3)N2)cc1O`: the pED50 in the test filed under Rattus norvegicus [1] is given as 4.33. Also, the IA in the test filed under Rattus norvegicus [2] came out at 1.

As for `Cl.Oc1ccc(CC2=NC[C@@H](Cc3ccccc3)N2)cc1O`, the pED50 in the test filed under Rattus norvegicus [1] is 4.44. The IA in the test filed under Rattus norvegicus [2] was determined as 0.91.

Consider `Cl.Oc1ccc([C@H](O)C2=NCCN2)cc1O`, for which the pED50 in the test listed under Rattus norvegicus [1] is reported as 7.67. Besides, the IA in the test filed under Rattus norvegicus [2] was 1.

For the compound `Cl.Oc1ccc([C@@H](O)C2=NCCN2)cc1O`, the pED50 in the test filed under Rattus norvegicus [1] is 8.59. In addition, the IA in the test listed under Rattus norvegicus [2] is listed as 1.

In the test listed under Rattus norvegicus [1], `C[C@H]1CN=C(Cc2ccc(O)c(O)c2)N1.Cl` displayed a pED50 of 6.32. In the test filed under Rattus norvegicus [2], the IA stood at 1.

`CN1CCN=C1Cc1ccc(O)c(O)c1.Cl` came in with a pED50 in the test filed under Rattus norvegicus [3] of 5.84. The compound also returned an IA in the test listed under Rattus norvegicus [2] of 0.85.
